pIC50: −log10 of the molar value. In brackets after ≈: the same amount, converted by molar mass. Blank lines part the entries; values can stand above or below the molecule they belong to.
Assays:
[1] = system: Plasmodium falciparum; experiment: Antimalarial activity against chloroquine-resistant Plasmodium falciparum K1 infected in human erythrocytes after 48 hrs by [3H]hypoxanthine assay; format: functional, organism-based
[2] = system: Plasmodium falciparum; experiment: Antimalarial activity against drug-sensitive Plasmodium falciparum NF54 infected in human erythrocytes after 48 hrs by [3H]hypoxanthine assay; format: functional, organism-based
[3] = target: Cytochrome P450 2D6 (Homo sapiens, UniProt P10635); experiment: Inhibition of CYP2D6 in human liver microsome by LC-MS/MS analysis; format: ADME, microsomes
[4] = Clearance in mouse at 5 mg/kg, iv; format: ADME, organism-based; parameters: dose 5 mg/kg, route intravenous; conditions: in vivo
[5] = target: Cytochrome P450 3A4 (Homo sapiens, UniProt P08684); experiment: Inhibition of CYP3A4 in human liver microsome by LC-MS/MS analysis; format: ADME, microsomes
[6] = target: Cytochrome P450 2C9 (Homo sapiens, UniProt P11712); experiment: Inhibition of CYP2C9 in human liver microsome by LC-MS/MS analysis; format: ADME, microsomes
[7] = Solubility at pH 6.8; format: physicochemical; conditions: buffer
[8] = Lipophilicity, log P of the compound; format: physicochemical; conditions: octanol/water
[9] = system: Plasmodium berghei; experiment: Antimalarial activity against Plasmodium berghei ANKA infected in NMRI mice (Mus musculus) assessed as reduction in parasitaemia at 100 mg/kg, perorally administered as single dose; format: functional; parameters: scale not given: the % may be the effect or the level left; conditions: route oral
How it was run: (§1)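 P. berghei-infected mice, 5 per group, given compound orally in 10% ethanol, 30% PEG400, 6% vitamin E TPGS, as a single dose or daily for three days. Parasitemia is measured on day three and reported as percent reduction (activity).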

[10] = system: Plasmodium berghei; experiment: Antimalarial activity against Plasmodium berghei ANKA infected in NMRI mice (Mus musculus) assessed as host survival time at 10 mg/kg, perorally administered once daily for 3 days (reference value: 6 to 7 days); format: functional; conditions: route oral
[11] = system: Plasmodium berghei; experiment: Antimalarial activity against Plasmodium berghei ANKA infected in NMRI mice (Mus musculus) assessed as reduction in parasitaemia at 30 mg/kg, perorally administered once daily for 3 days; format: functional; parameters: scale not given: the % may be the effect or the level left; conditions: route oral; how it was run: as §1
[12] = system: Plasmodium berghei; experiment: Antimalarial activity against Plasmodium berghei ANKA infected in NMRI mice (Mus musculus) assessed as reduction in parasitaemia at 10 mg/kg, perorally administered once daily for 3 days; format: functional; parameters: scale not given: the % may be the effect or the level left; conditions: route oral; how it was run: as §1
[13] = system: Plasmodium berghei; experiment: Antimalarial activity against Plasmodium berghei ANKA infected in NMRI mice (Mus musculus) assessed as host survival time at 30 mg/kg, perorally administered as single dose (reference value: 6 to 7 days); format: functional; conditions: route oral
[14] = system: Plasmodium berghei; experiment: Antimalarial activity against Plasmodium berghei ANKA infected in NMRI mice (Mus musculus) assessed as host survival time at 100 mg/kg, perorally administered as single dose (reference value: 6 to 7 days); format: functional; conditions: route oral
[15] = system: Plasmodium berghei; experiment: Antimalarial activity against Plasmodium berghei ANKA infected in NMRI mice (Mus musculus) assessed as reduction in parasitaemia at 30 mg/kg, perorally administered as single dose; format: functional; parameters: scale not given: the % may be the effect or the level left; conditions: route oral; how it was run: as §1
[16] = system: Plasmodium berghei; experiment: Antimalarial activity against Plasmodium berghei ANKA infected in NMRI mice (Mus musculus) assessed as host survival time at 30 mg/kg, perorally administered once daily for 3 days (reference value: 6 to 7 days); format: functional; conditions: route oral
[17] = target: Voltage-gated inwardly rectifying potassium channel KCNH2 (Homo sapiens, UniProt Q12809); experiment: Binding affinity to human ERG
[18] = Cmax in mouse at 25 mg/kg, po; format: ADME, organism-based; parameters: dose 25 mg/kg, route oral; conditions: in vivo
How it was run: (§2)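 Mouse pharmacokinetics. Plasma drug concentration was followed over time. Derived values: Cmax, Tmax, AUC extrapolated to infinity, terminal half-life, and oral bioavailability (F) from the oral and iv exposures.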

[19] = Clearance in mouse at 5 mg/kg, iv; conditions: in vivo
[20] = AUC (infinity) in mouse at 25 mg/kg, po; format: ADME, organism-based; parameters: time infinity, dose 25 mg/kg, route oral; conditions: plasma; how it was run: as §2
[21] = Volume of distribution at steady state in mouse at 5 mg/kg, iv; conditions: in vivo, read-out: Vdss
[22] = Half life in mouse at 5 mg/kg, iv; conditions: in vivo
[23] = Half life in mouse at 25 mg/kg, po; format: ADME, organism-based; parameters: dose 25 mg/kg, route oral; conditions: in vivo; how it was run: as §2
[24] = system: Mus musculus; experiment: Oral bioavailability in mouse at 25 mg/kg; format: ADME, organism-based; conditions: in vivo; how it was run: as §2
[25] = Tmax in mouse at 25 mg/kg, po; format: ADME, organism-based; parameters: dose 25 mg/kg, route oral; conditions: in vivo; how it was run: as §2

Sequence of Cytochrome P450 3A4 (P08684 whole entry): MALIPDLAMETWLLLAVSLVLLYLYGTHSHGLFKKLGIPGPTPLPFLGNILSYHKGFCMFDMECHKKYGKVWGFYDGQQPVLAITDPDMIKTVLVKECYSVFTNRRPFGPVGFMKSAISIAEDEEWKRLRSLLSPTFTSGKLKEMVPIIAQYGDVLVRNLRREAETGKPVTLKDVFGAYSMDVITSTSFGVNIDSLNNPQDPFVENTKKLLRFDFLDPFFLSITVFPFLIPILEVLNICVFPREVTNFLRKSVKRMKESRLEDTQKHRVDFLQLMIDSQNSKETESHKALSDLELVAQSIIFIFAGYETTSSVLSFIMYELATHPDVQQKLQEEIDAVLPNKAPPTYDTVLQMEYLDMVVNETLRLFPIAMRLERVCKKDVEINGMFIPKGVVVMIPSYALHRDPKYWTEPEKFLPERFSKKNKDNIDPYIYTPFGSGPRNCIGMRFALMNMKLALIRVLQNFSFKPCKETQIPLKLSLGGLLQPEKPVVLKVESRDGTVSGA
Sequence of Cytochrome P450 2C9 (P11712 whole entry): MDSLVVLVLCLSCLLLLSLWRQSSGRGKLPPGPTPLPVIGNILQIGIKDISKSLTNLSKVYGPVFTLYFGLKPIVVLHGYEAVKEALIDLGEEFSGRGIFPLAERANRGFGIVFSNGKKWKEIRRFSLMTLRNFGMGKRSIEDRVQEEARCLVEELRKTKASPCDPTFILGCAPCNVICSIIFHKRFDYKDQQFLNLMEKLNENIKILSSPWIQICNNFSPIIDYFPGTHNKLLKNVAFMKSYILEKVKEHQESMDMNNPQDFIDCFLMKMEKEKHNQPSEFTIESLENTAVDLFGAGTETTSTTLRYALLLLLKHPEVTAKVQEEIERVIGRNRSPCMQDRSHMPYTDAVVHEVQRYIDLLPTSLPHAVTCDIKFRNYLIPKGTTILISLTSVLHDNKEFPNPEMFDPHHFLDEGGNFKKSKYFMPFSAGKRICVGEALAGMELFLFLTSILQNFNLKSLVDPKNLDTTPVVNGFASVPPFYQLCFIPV
Sequence of Cytochrome P450 2D6 (P10635 whole entry): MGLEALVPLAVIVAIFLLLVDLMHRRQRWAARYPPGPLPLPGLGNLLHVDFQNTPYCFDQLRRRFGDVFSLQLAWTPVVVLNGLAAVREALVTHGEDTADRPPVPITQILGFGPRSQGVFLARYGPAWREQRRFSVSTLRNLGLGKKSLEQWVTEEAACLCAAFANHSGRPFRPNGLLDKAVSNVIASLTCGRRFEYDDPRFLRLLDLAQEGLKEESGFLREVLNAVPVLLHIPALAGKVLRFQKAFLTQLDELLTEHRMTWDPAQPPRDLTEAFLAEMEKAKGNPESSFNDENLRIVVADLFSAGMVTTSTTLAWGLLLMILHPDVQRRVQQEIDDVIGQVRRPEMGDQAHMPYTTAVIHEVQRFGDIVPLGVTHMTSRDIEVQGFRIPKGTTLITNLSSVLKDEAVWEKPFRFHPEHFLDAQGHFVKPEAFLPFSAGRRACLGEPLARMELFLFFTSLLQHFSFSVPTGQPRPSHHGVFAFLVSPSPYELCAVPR
Sequence of Voltage-gated inwardly rectifying potassium channel KCNH2 (Q12809 whole entry): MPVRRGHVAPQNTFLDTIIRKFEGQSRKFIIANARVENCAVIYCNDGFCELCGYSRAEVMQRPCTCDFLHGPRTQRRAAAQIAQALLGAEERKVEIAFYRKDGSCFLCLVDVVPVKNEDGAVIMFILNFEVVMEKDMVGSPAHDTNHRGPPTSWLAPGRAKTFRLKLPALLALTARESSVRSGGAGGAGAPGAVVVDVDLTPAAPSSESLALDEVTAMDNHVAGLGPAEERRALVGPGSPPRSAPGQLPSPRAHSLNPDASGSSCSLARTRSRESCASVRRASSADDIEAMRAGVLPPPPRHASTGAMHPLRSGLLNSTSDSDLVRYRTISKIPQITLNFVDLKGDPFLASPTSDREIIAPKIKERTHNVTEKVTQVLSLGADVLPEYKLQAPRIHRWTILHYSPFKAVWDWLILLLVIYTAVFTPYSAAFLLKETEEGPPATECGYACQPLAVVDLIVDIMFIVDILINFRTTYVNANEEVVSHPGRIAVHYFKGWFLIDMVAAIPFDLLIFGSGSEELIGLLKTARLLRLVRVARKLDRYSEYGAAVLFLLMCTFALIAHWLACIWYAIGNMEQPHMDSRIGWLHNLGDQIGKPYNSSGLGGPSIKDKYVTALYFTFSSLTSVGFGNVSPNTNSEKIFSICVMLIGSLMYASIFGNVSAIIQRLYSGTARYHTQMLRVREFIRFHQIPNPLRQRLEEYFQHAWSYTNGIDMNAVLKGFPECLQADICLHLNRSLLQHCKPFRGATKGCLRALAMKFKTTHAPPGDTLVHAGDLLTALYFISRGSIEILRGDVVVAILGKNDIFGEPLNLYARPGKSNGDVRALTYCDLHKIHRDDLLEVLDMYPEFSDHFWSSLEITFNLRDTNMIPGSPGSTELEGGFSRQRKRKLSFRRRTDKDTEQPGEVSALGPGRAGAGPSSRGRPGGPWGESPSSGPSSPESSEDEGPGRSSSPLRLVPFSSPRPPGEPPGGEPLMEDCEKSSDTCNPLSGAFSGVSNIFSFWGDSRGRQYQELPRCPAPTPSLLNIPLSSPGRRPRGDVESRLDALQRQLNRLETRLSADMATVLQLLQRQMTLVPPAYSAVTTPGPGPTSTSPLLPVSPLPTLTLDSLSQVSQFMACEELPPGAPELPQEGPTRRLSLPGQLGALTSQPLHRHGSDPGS

SMILES: O=C1Nc2ccc(Cl)cc2C12NCCCc1c2[nH]c2ccccc12 (stereo not given)
pIC50 [1]: 7.08 | pIC50 [2]: 7.07

IC50 [3]: Not Active | clearance [4]: 4.14 mL/min/kg | IC50 [5]: Not Active | pIC50 [6]: < 5.00 | pIC50 [2]: 7.08
SMILES: C[C@@H]1Cc2c([nH]c3cc(F)c(F)cc23)[C@]2(N1)C(=O)Nc1ccc(Cl)cc12

SMILES: O=C1Nc2ccc(Cl)cc2C12NCCc1c2[nH]c2ccccc12 (stereo not given)
pIC50 [1]: 6.98 | pIC50 [2]: 6.90

IC50 [3]: Not Active | IC50 [5]: Not Active | pIC50 [6]: < 5.00 | pIC50 [2]: 6.74
SMILES: C[C@@H]1Cc2c([nH]c3ccc(F)cc23)[C@]2(N1)C(=O)Nc1ccc(Cl)cc12

solubility [7]: 79 µg/mL (≈ 199 µM) | logP [8]: 3.9
SMILES: C[C@H]1CCc2c([nH]c3ccccc23)[C@@]2(N1)C(=O)Nc1ccc(Br)cc12

SMILES: C[C@@H]1CCc2c([nH]c3ccccc23)[C@]2(N1)C(=O)Nc1ccc(Br)cc12
pIC50 [2]: < 5.30

SMILES: CC1CCc2c([nH]c3ccccc23)C2(N1)C(=O)Nc1ccc(Br)cc12 (stereo not given) [SPIROAZEPINEINDOLE]
pIC50 [2]: 7.05

SMILES: CC1(C)Cc2c([nH]c3ccccc23)C2(N1)C(=O)Nc1ccc(Cl)cc12 (stereo not given)
pIC50 [1]: 6.09 | pIC50 [2]: 6.07

SMILES: C[C@H]1[C@H](OC(=O)CCC(=O)O)O[C@@H]2O[C@@]3(C)CC[C@H]4[C@H](C)CC[C@@H]1[C@@]24OO3 [ARTESUNATE]
Activity [9]: 98% | Survival [10]: 8.1 days | Activity [11]: 99% | Activity [12]: 96% | Survival [13]: 5.8 days | Survival [14]: 7 days | Activity [15]: 95.6% | Survival [16]: 12.2 days

SMILES: CCN(CC)CCCC(C)Nc1ccnc2cc(Cl)ccc12 (stereo not given) [CHLOROQUINE]
Activity [9]: 99.6% | Survival [10]: 13.6 days | Activity [11]: 99.8% | Activity [12]: 99.8% | Survival [13]: 9 days | Survival [14]: 12.5 days | Activity [15]: 99.5% | Survival [16]: 14.3 days

SMILES: C[C@H]1Cc2c([nH]c3cc(F)c(F)cc23)[C@@]2(N1)C(=O)Nc1ccc(Cl)cc12
pIC50 [17]: < 4.52 | solubility [7]: 170 µg/mL (≈ 455 µM) | Cmax [18]: 8.32 µM | IC50 [3]: Not Active | Survival [10]: 17.2 days | clearance [4]: 8.53 mL/min/kg | clearance [19]: 8.53 mL/min/kg | AUC(0-inf) [20]: 71.4 µM·h | Vd [21]: 1.6 L/kg | IC50 [5]: Not Active | Survival [13]: 12 days | half-life [22]: 2.94 h | Survival [14]: 13 days | half-life [23]: 3.18 h | F [24]: 53% | Tmax [25]: 2 h | logP [8]: 4 | Survival [16]: 29.4 days | pIC50 [6]: 5.13 | pIC50 [2]: 9.70

SMILES: O=C1Nc2ccc(Cl)cc2C12NCCCCc1c2[nH]c2ccccc12 (stereo not given)
pIC50 [1]: < 5.30 | pIC50 [2]: < 5.30

solubility [7]: 140 µg/mL (≈ 393 µM) | IC50 [3]: Not Active | clearance [4]: 24 mL/min/kg | IC50 [5]: Not Active | logP [8]: 3.6 | pIC50 [6]: 5.76 | pIC50 [2]: 8.52
SMILES: C[C@H]1Cc2c([nH]c3ccc(F)cc23)[C@@]2(N1)C(=O)Nc1ccc(Cl)cc12

IC50 [3]: Not Active | IC50 [5]: Not Active | pIC50 [6]: < 5.00 | pIC50 [2]: 6.94
SMILES: C[C@@H]1Cc2c([nH]c3cc(Cl)ccc23)[C@]2(N1)C(=O)Nc1ccc(Cl)cc12

SMILES: C[C@@H]1Cc2c([nH]c3cc(Cl)c(F)cc23)[C@]2(N1)C(=O)Nc1ccc(Cl)cc12
IC50 [3]: Not Active | clearance [4]: 2.58 mL/min/kg | IC50 [5]: Not Active | pIC50 [6]: < 5.00 | pIC50 [2]: 7.11

pIC50 [2]: 7.08
SMILES: CC1CCc2c([nH]c3ccccc23)C2(N1)C(=O)Nc1ccc(Cl)cc12 (stereo not given)

solubility [7]: 8 µg/mL (≈ 21.5 µM) | IC50 [3]: Not Active | clearance [4]: 60.1 mL/min/kg | IC50 [5]: Not Active | logP [8]: 4.8 | pIC50 [6]: 5.39 | pIC50 [2]: 8.40
SMILES: C[C@H]1Cc2c([nH]c3cc(Cl)ccc23)[C@@]2(N1)C(=O)Nc1ccc(Cl)cc12
pIC50 [17]: < 4.52

IC50 [3]: Not Active | IC50 [5]: Not Active | pIC50 [6]: 5.27
SMILES: C[C@H]1Cc2c([nH]c3cc(Cl)c(F)cc23)[C@@]2(N1)C(=O)Nc1ccc(Cl)cc12 [CIPARGAMIN]

From ChEMBL document CHEMBL1155453, “Spirotetrahydro beta-carbolines (spiroindolones): a new class of potent and orally efficacious compounds for the treatment of malaria” (J Med Chem, 2010)
